# Laboratory results published in ChEMBL document CHEMBL3627671, “Novel derivatives of nitro-substituted salicylic acids: Synthesis, antimicrobial activity and cytotoxicity” (Bioorg Med Chem, 2015).
# Tests used:
# [1] = test system: Mycobacterium tuberculosis; assay: Antimycobacterial activity against Mycobacterium tuberculosis H37Rv 331/88 after 14 days; type: functional; details: H37Rv 331/88, 336 h
# [2] = test system: Mycobacterium tuberculosis; assay: Antimycobacterial activity against Mycobacterium tuberculosis H37Rv 331/88 after 21 days; type: functional; details: H37Rv 331/88, 504 h
# Mycobacterium avium [3] = assay: Antimycobacterial activity against Mycobacterium avium 330/80 after 14 days; type: functional; details: 330/80, 336 h
# Mycobacterium avium [4] = assay: Antimycobacterial activity against Mycobacterium avium 330/80 after 21 days; type: functional; details: 330/80, 504 h
# Mycobacterium kansasii [5] = assay: Antimycobacterial activity against Mycobacterium kansasii 235/80 after 7 days; type: functional; details: 235/80, 168 h
# Summary of the method: (§1)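 Šula's semisynthetic medium micromethod at 37 °C, read after 7, 14 and 21 days. The 1.0 McFarland suspension was diluted 10^-4. MIC determined. 6509/96 is a clinical isolate.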
# Mycobacterium kansasii [6] = assay: Antimycobacterial activity against Mycobacterium kansasii 235/80 after 14 days; type: functional; details: 235/80, 336 h; summary of the method: as §1
# Mycobacterium kansasii [7] = assay: Antimycobacterial activity against Mycobacterium kansasii 235/80 after 21 days; type: functional; details: 235/80, 504 h; summary of the method: as §1
# Mycobacterium kansasii [8] = assay: Antimycobacterial activity against Mycobacterium kansasii 6509/96 after 7 days; type: functional; details: 6509/96, 168 h; summary of the method: as §1
# Mycobacterium kansasii [9] = assay: Antimycobacterial activity against Mycobacterium kansasii 6509/96 after 14 days; type: functional; details: 6509/96, 336 h; summary of the method: as §1
# Mycobacterium kansasii [10] = assay: Antimycobacterial activity against Mycobacterium kansasii 6509/96 after 21 days; type: functional; details: 6509/96, 504 h; summary of the method: as §1
# Staphylococcus aureus [11] = assay: Antibacterial activity against Staphylococcus aureus CCM 4516/08 after 24 hrs by microdilution broth method; type: functional; details: CCM 4516/08, 24 h
# Staphylococcus aureus [12] = assay: Antibacterial activity against Staphylococcus aureus CCM 4516/08 after 48 hrs by microdilution broth method; type: functional; details: CCM 4516/08, 48 h
# Staphylococcus aureus [13] = assay: Antibacterial activity against methicillin-resistant Staphylococcus aureus H 5996/08 after 24 hrs by microdilution broth method; type: functional; details: H 5996/08, 24 h
# Staphylococcus aureus [14] = assay: Antibacterial activity against methicillin-resistant Staphylococcus aureus H 5996/08 after 48 hrs by microdilution broth method; type: functional; details: H 5996/08, 48 h
# [15] = test system: Staphylococcus epidermidis; assay: Antibacterial activity against Staphylococcus epidermidis H 6966/08 after 24 hrs by microdilution broth method; type: functional; details: H 6966/08, 24 h
# Summary of the method: (§2)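 Mueller-Hinton broth microdilution (modified M07-A07), pH 7.4 (±0.2). Compounds dissolved in DMSO, tested at final 500 to 0.49 µmol/L. Inoculum in sterile water matched to 0.5 McFarland. Incubated in the dark, humid atmosphere, 35 °C, read at 24 and 48 h visually and at 540 nm. MIC taken as ≥95% growth reduction (IC95) versus control.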
# [16] = test system: Staphylococcus epidermidis; assay: Antibacterial activity against Staphylococcus epidermidis H 6966/08 after 48 hrs by microdilution broth method; type: functional; details: H 6966/08, 48 h; summary of the method: as §2
# Enterococcus sp. [17] = assay: Antibacterial activity against Enterococcus sp. J 14365/08 after 24 hrs by microdilution broth method; type: functional; details: J 14365/08, 24 h; summary of the method: as §2
# Enterococcus sp. [18] = assay: Antibacterial activity against Enterococcus sp. J 14365/08 after 48 hrs by microdilution broth method; type: functional; details: J 14365/08, 48 h; summary of the method: as §2
# Escherichia coli [19] = assay: Antibacterial activity against Escherichia coli CCM4517 after 24 hrs by microdilution broth method; type: functional; details: CCM4517, 24 h; summary of the method: as §2
# Escherichia coli [20] = assay: Antibacterial activity against Escherichia coli CCM4517 after 48 hrs by microdilution broth method; type: functional; details: CCM4517, 48 h; summary of the method: as §2
# Klebsiella pneumoniae [21] = assay: Antibacterial activity against Klebsiella pneumoniae D 11750/08 after 24 hrs by microdilution broth method; type: functional; details: D 11750/08, 24 h; summary of the method: as §2
# Klebsiella pneumoniae [22] = assay: Antibacterial activity against Klebsiella pneumoniae D 11750/08 after 48 hrs by microdilution broth method; type: functional; details: D 11750/08, 48 h; summary of the method: as §2
# Klebsiella pneumoniae [23] = assay: Antibacterial activity against ESBL-positive Klebsiella pneumoniae J 14368/08 after 24 hrs by microdilution broth method; type: functional; details: J 14368/08, 24 h; summary of the method: as §2
# Klebsiella pneumoniae [24] = assay: Antibacterial activity against ESBL-positive Klebsiella pneumoniae J 14368/08 after 48 hrs by microdilution broth method; type: functional; details: J 14368/08, 48 h; summary of the method: as §2
# Pseudomonas aeruginosa [25] = assay: Antibacterial activity against Pseudomonas aeruginosa CCM 1961 after 24 hrs by microdilution broth method; type: functional; details: CCM 1961, 24 h; summary of the method: as §2
# Pseudomonas aeruginosa [26] = assay: Antibacterial activity against Pseudomonas aeruginosa CCM 1961 after 48 hrs by microdilution broth method; type: functional; details: CCM 1961, 48 h; summary of the method: as §2
# Candida albicans [27] = assay: Antifungal activity against Candida albicans ATCC 44859 after 24 hrs by microdilution broth method; type: functional; details: ATCC 44859, 24 h
# Summary of the method: (§3)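 CLSI M27-A3 broth microdilution in RPMI 1640 with glutamine, buffered to pH 7.0 with MOPS; DMSO diluent. Yeast inoculum 5 × 10^3 ± 0.2 CFU/mL. Moulds grown on Sabouraud agar 3–10 days before spore harvest, final inoculum 0.5-5 × 10^4 CFU/mL, checked in a Bürker chamber. Incubated dark, humid, 35 °C, read at 24 and 48 h visually and at 540 nm. MIC taken as ≥80% (yeasts) or ≥50% (filamentous) growth reduction versus control.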
# Candida albicans [28] = assay: Antifungal activity against Candida albicans ATCC 44859 after 48 hrs by microdilution broth method; type: functional; details: ATCC 44859, 48 h; summary of the method: as §3
# Candida tropicalis [29] = assay: Antifungal activity against Candida tropicalis 156 after 24 hrs by microdilution broth method; type: functional; details: Candida tropicalis, 156, 24 h; summary of the method: as §3
# Candida tropicalis [30] = assay: Antifungal activity against Candida tropicalis 156 after 48 hrs by microdilution broth method; type: functional; details: Candida tropicalis, 156, 48 h; summary of the method: as §3
# Pichia kudriavzevii [31] = assay: Antifungal activity against Candida krusei E28 after 24 hrs by microdilution broth method; type: functional; details: E28, 24 h; summary of the method: as §3
# Pichia kudriavzevii [32] = assay: Antifungal activity against Candida krusei E28 after 48 hrs by microdilution broth method; type: functional; details: E28, 48 h; summary of the method: as §3
# Nakaseomyces glabratus [33] = assay: Antifungal activity against Candida glabrata 20/I after 24 hrs by microdilution broth method; type: functional; summary of the method: as §3
# Nakaseomyces glabratus [34] = assay: Antifungal activity against Candida glabrata 20/I after 48 hrs by microdilution broth method; type: functional; summary of the method: as §3
# Trichosporon asahii [35] = assay: Antifungal activity against Trichosporon asahii 1188 after 24 hrs by microdilution broth method; type: functional; details: Trichosporon asahii, 1188, 24 h; summary of the method: as §3
# Trichosporon asahii [36] = assay: Antifungal activity against Trichosporon asahii 1188 after 48 hrs by microdilution broth method; type: functional; details: Trichosporon asahii, 1188, 48 h; summary of the method: as §3
# Aspergillus fumigatus [37] = assay: Antifungal activity against Aspergillus fumigatus 231 after 24 hrs by microdilution broth method; type: functional; details: Aspergillus fumigatus, 231, 24 h; summary of the method: as §3
# Aspergillus fumigatus [38] = assay: Antifungal activity against Aspergillus fumigatus 231 after 48 hrs by microdilution broth method; type: functional; details: Aspergillus fumigatus, 231, 48 h; summary of the method: as §3
# Lichtheimia corymbifera [39] = assay: Antifungal activity against Absidia corymbifera 272 after 24 hrs by microdilution broth method; type: functional; details: Lichtheimia corymbifera, 272, 24 h; summary of the method: as §3
# Lichtheimia corymbifera [40] = assay: Antifungal activity against Absidia corymbifera 272 after 48 hrs by microdilution broth method; type: functional; details: Lichtheimia corymbifera, 272, 48 h; summary of the method: as §3
# [41] = test system: Trichophyton mentagrophytes; assay: Antifungal activity against Trichophyton mentagrophytes 445 after 24 hrs by microdilution broth method; type: functional; details: Trichophyton mentagrophytes, 445, 24 h
# [42] = test system: Trichophyton mentagrophytes; assay: Antifungal activity against Trichophyton mentagrophytes 445 after 48 hrs by microdilution broth method; type: functional; details: Trichophyton mentagrophytes, 445, 48 h
# HepG2 = assay: Cytotoxicity against human HepG2 cells after 24 hrs […]; type: cell-based; details: HepG2, 24 h
# [43] = Selectivity index, ratio of CI50 for human HepG2 cells to MIC100 for Mycobacterium tuberculosis H37Rv 331/88
smiles,measurement,setting,value
O=C(Nc1cc(C(F)(F)F)cc(C(F)(F)F)c1)c1ccc([N+](=O)[O-])cc1O,MIC,[1],4 µM
same,MIC,[2],8 µM
same,MIC,Mycobacterium avium [3],32 µM
same,MIC,Mycobacterium avium [4],32 µM
same,MIC,Mycobacterium kansasii [5],8 µM
same,MIC,Mycobacterium kansasii [6],16 µM
same,MIC,Mycobacterium kansasii [7],16 µM
same,MIC,Mycobacterium kansasii [8],16 µM
same,MIC,Mycobacterium kansasii [9],16 µM
same,MIC,Mycobacterium kansasii [10],16 µM
same,MIC,Staphylococcus aureus [11],1.95 µM
same,MIC,Staphylococcus aureus [12],1.95 µM
same,MIC,Staphylococcus aureus [13],0.98 µM
same,MIC,Staphylococcus aureus [14],0.98 µM
same,MIC,[15],1.95 µM
same,MIC,[16],1.95 µM
same,MIC,Enterococcus sp. [17],62.5 µM
same,MIC,Enterococcus sp. [18],125 µM
same,MIC,Escherichia coli [19],> 500 µM
same,MIC,Escherichia coli [20],> 500 µM
same,MIC,Klebsiella pneumoniae [21],> 500 µM
same,MIC,Klebsiella pneumoniae [22],> 500 µM
same,MIC,Klebsiella pneumoniae [23],> 500 µM
same,MIC,Klebsiella pneumoniae [24],> 500 µM
same,MIC,Pseudomonas aeruginosa [25],> 500 µM
same,MIC,Pseudomonas aeruginosa [26],> 500 µM
same,MIC,Candida albicans [27],> 500 µM
same,MIC,Candida albicans [28],> 500 µM
same,MIC,Candida tropicalis [29],> 500 µM
same,MIC,Candida tropicalis [30],> 500 µM
same,MIC,Pichia kudriavzevii [31],> 500 µM
same,MIC,Pichia kudriavzevii [32],> 500 µM
same,MIC,Nakaseomyces glabratus [33],> 500 µM
same,MIC,Nakaseomyces glabratus [34],> 500 µM
same,MIC,Trichosporon asahii [35],> 500 µM
same,MIC,Trichosporon asahii [36],> 500 µM
same,MIC,Aspergillus fumigatus [37],> 500 µM
same,MIC,Aspergillus fumigatus [38],> 500 µM
same,MIC,Lichtheimia corymbifera [39],> 500 µM
same,MIC,Lichtheimia corymbifera [40],> 500 µM
same,MIC,[41],> 500 µM
same,MIC,[42],> 500 µM
same,IC50,HepG2,4.4 µM
same,Selectivity Index,[43],0.55
